Tests used:
[1] = target: 11-beta-hydroxysteroid dehydrogenase 1 (Rattus norvegicus, UniProt P16232); assay: Inhibition of rat 11beta-HSD1
[2] = target: T1, 11-beta-hydroxysteroid dehydrogenase 1 (Homo sapiens, UniProt P28845); assay: Inhibition of human 11beta-HSD1
Summary of the method: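 Scintillation proximity assay on microsomes from HEK-293 cells stably transfected with human 11β-HSD1. Microsomes were incubated with NADPH and [3H]cortisone. The [3H]cortisol formed was captured by a monoclonal antibody on protein A-coated SPA beads. Compounds were first screened at […]; those giving over 50% inhibition went on to full IC50 determination. Each value comes from at least two independent experiments, with duplicates or more at each concentration.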

[3] = target: 11-beta-hydroxysteroid dehydrogenase 1 (Mus musculus) (UniProt P50172); assay: Inhibition of mouse 11beta-HSD1 expressed in HEK293 cell microsomes assessed as inhibition of [3H]cortisone conversion to [3H]cortisol at 1 uM by scintillation proximity assay; settings: Microsome
Summary of the method: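 Primary single-concentration screen in the SPA. Mouse 11β-HSD1 HEK-293 stable-transfectant microsomes are incubated with NADPH and [3H]cortisone, and [3H]cortisol is captured by antibody-coupled protein A SPA beads. Inhibitory ratio is the average of two determinations, with deviation from the average of 10% of the average value.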

Homo sapiens = species: Homo sapiens; assay: selectivity ratio of IC50 for human 11beta-HSD2 to IC50 for human 11beta-HSD1
Summary of the method: (§1)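 Ratio of 11β-HSD2 IC50 to 11β-HSD1 IC50 for the same species (mouse or human). Both IC50s come from microsome-based scintillation proximity assays, averaged over at least two independent experiments with at least duplicate wells per concentration. Only compounds exceeding 50% inhibition in the primary screen were evaluated.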

[4] = target: T2, 11-beta-hydroxysteroid dehydrogenase type 2 (Homo sapiens, UniProt P80365); assay: Inhibition of human 11beta-HSD2
T2 sequence (P80365 whole entry): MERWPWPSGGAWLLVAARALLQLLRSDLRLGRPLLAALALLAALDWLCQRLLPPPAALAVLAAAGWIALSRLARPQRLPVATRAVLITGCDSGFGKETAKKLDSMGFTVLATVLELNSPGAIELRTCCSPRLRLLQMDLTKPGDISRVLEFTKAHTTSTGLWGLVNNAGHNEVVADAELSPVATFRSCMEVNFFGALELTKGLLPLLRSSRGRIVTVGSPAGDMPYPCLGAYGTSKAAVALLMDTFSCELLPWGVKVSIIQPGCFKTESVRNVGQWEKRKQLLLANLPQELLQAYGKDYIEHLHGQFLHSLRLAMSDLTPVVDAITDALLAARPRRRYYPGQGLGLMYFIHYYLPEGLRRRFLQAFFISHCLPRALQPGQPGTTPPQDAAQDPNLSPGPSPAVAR

[5] = target: 11-beta-hydroxysteroid dehydrogenase 1 (Mus musculus, UniProt P50172); assay: Inhibition of mouse 11beta-HSD1 expressed in HEK293 cell microsomes assessed as inhibition of [3H]cortisone conversion to [3H]cortisol by scintillation proximity assay; set-up: species or system Microsome
Summary of the method: (§2)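 Enzyme source: microsomal fraction from HEK-293 cells stably transfected with 11β-HSD1 (human or mouse), incubated with NADPH and [3H]cortisone. The [3H]cortisol product is captured by a monoclonal antibody on protein A-coated SPA beads. IC50 is averaged over at least two independent experiments, at least duplicate per concentration.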

[6] = target: T1, 11-beta-hydroxysteroid dehydrogenase 1; assay: Inhibition of human 11beta-HSD1 expressed in HEK293 cell microsomes assessed as inhibition of [3H]cortisone conversion to [3H]cortisol by scintillation proximity assay; set-up: species or system Microsome; summary of the method: as §2
[7] = target: T3, 11-beta-hydroxysteroid dehydrogenase type 2 (Mus musculus, UniProt P51661); assay: Inhibition of mouse 11beta-HSD2
T3 sequence (P51661 whole entry): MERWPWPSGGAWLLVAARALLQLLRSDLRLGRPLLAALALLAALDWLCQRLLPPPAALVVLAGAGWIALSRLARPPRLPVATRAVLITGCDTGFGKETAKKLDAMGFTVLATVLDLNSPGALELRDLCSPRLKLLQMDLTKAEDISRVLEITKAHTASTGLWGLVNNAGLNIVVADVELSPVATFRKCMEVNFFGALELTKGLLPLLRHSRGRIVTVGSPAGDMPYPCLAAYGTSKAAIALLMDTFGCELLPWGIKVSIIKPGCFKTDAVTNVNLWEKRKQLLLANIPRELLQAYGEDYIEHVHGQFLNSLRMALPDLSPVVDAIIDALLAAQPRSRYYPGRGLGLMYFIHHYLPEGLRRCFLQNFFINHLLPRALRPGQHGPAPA
Summary of the method: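 Scintillation proximity assay using microsomes containing mouse 11β-HSD2. IC50 is averaged over at least two independent experiments, with at least two replicates per concentration.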

Mus musculus = species: Mus musculus; assay: Selectivity ratio of IC50 for mouse 11beta-HSD2 to IC50 for mouse 11beta-HSD1; summary of the method: as §1

T1 sequence (P28845 whole entry): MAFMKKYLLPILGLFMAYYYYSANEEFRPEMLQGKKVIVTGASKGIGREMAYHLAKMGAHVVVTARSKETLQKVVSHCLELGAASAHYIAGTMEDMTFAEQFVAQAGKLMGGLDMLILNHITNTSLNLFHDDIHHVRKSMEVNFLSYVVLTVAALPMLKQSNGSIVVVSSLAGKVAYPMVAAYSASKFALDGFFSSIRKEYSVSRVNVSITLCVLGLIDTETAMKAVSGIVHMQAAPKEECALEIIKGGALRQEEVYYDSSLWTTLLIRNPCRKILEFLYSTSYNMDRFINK
Chain of 11-beta-hydroxysteroid dehydrogenase 1 (Rattus norvegicus, UniProt P16232) (P16232 whole entry): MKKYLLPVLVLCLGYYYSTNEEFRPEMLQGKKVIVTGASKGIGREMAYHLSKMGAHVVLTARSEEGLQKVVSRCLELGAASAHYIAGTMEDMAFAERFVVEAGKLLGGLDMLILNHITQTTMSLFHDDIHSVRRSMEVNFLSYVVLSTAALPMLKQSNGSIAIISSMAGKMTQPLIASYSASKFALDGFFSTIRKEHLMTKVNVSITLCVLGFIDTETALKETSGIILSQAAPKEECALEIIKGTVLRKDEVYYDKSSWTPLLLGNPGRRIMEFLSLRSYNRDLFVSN
Chain of 11-beta-hydroxysteroid dehydrogenase 1 (Mus musculus, UniProt P50172) (P50172 whole entry): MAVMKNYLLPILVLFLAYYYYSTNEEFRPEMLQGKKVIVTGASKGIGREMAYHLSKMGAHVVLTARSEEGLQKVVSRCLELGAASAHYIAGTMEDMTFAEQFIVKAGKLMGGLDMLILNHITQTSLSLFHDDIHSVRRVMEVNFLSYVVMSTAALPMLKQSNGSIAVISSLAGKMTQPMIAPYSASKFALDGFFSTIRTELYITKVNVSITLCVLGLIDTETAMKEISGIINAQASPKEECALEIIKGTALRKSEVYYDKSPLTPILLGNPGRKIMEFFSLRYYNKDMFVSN
Chain of 11-beta-hydroxysteroid dehydrogenase 1 (Mus musculus) (P50172 whole entry, looked up): as the sequence (P50172 whole entry) above

| inhibition [3] | Ratio IC50 (Homo sapiens) | IC50 [4] | IC50 [5] | IC50 [6] | IC50 [7] | Ratio IC50 (Mus musculus) | SMILES | IC50 [1] | IC50 [2] |
| --- | --- | --- | --- | --- | --- | --- | --- | --- | --- |
| – | – | – | – | – | – | – | C[C@@H]1CC(n2c(=O)[nH]c3ccccc32)C[C@@H](C)N1C(=O)c1cc(Cl)c(N)c(Cl)c1 (some centres undefined) | 39 nM | 22 nM |
| 20.4% | 7 | 10 µM | 1550 nM | 1420 nM | > 1 mM | > 640 | C=C1C[C@@]23CC[C@@H]4[C@](C)(CO)CCC[C@@]4(C)[C@@H]2CC[C@H]1C3 | – | – |
